ChEMBL document CHEMBL3868592, “Analogues of Marine Guanidine Alkaloids Are in Vitro Effective against Trypanosoma cruzi and Selectively Eliminate Leishmania (L.) infantum Intracellular Amastigotes” (J Nat Prod, 2016)
Calls of active or inactive are those of the source. The calls are words filed in the database; no cut-off is given here.

What was measured:
[1] = tested on: Peritoneal macrophage; assay: Antiinflammatory activity in BALB/c mouse peritoneal macrophages assessed as decrease in MCP-1 release at 30 uM after 48 hrs by flow cytometric analysis; assay type: functional
Procedure, shortened: (§1)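 Peritoneal macrophages from BALB/c mice seeded at 1.5×10^5 cells/well; after 24 h, infected where applicable with L. infantum spleen-derived amastigotes at 1:10 (macrophage:amastigote). After 24 h, cocultured where applicable with splenocytes at 6:1. Compound added for 48 h. Supernatant cytokines quantified with an inflammatory cytometric bead array by flow cytometry. Sham-treated infected macrophages served as reference.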

[2] = tested on: Trypanosoma cruzi; assay: Antitrypanosomal activity against Trypanosoma cruzi Y trypomastigote forms infected in monkey LLC-MK2 cells assessed as reduction in parasite viability after 24 hrs by resazurin assay; assay type: functional, cell-based; conditions: LLC-MK2, 24 h
Procedure, shortened: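 Y-strain trypomastigotes from LLC-MK2 cultures seeded at 1×10^6/well in RPMI-1640. Compounds up to 150 μM, 24 h at 37 °C, 5% CO2. Viability by resazurin (0.011% in PBS), read at 570 nm against drug-free and cell-free wells; 0.5% DMSO control. IC50 by sigmoidal dose-response curve fitting.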

[3] = tested on: Leishmania infantum; assay: Antileishmanial activity against Leishmania infantum MHOM/BR/1972/LD promastigote forms […] assessed as reduction in parasite viability after 48 hrs by MTT assay; assay type: functional
Procedure, shortened: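 Late-growth-phase promastigotes (passage 5) seeded at 1×10^6/well in M-199. Compounds dissolved in DMSO, tested up to 100 μM, 48 h at 24 °C. Viability by MTT, OD 570 nm, against drug-free (100%) and cell-free blank wells; 0.5% DMSO control. IC50 from sigmoidal dose-response curves; ≥2 independent assays.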

[4] = tested on: Leishmania infantum; assay: Antileishmanial activity against Leishmania infantum MHOM/BR/1972/LD amastigote forms infected in BALB/c mouse peritoneal macrophages assessed as reduction in parasite viability after 120 hrs by giemsa staining based light microscopy; assay type: functional
Procedure, shortened: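 BALB/c peritoneal macrophages seeded at 1×10^5/well for 24 h, then infected with hamster spleen-derived amastigotes (1:10 macrophage:amastigote, 24 h, 37 °C, 5% CO2). Compound exposure for 120 h, highest 100 μM. Cells MeOH-fixed and Giemsa-stained; infected macrophages counted out of 400 cells. IC50 from sigmoidal dose-response; at least two independent assays.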

[5] = Cytotoxicity against mouse NCTC-929 cells assessed as decrease in cell viability after 48 hrs by MTT assay; assay type: toxicity
Procedure, shortened: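 NCTC clone 929 murine cells seeded at 6×10^4/well. Compound up to 150 μM for 48 h at 37 °C, 5% CO2. Viability read by MTT. CC50 from sigmoidal dose-response; mean of at least two independent experiments.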

[6] = Selectivity index, ratio of CC50 for mouse NCTC-929 cells to IC50 for Leishmania infantum MHOM/BR/1972/LD amastigote forms infected in BALB/c mouse macrophages; assay type: functional
[7] = Selectivity index, ratio of CC50 for mouse NCTC-929 cells to IC50 for Trypanosoma cruzi Y trypomastigote form infected in monkey LLC-MK2 cells; assay type: functional
[8] = tested on: Leishmania infantum; assay: Induction of plasma membrane permeability in Leishmania infantum MHOM/BR/1972/LD promastigote form assessed as increase in fluorescence intensity at 57 uM measured every 20 mins for 60 mins by SYTOX green dye based fluorimetric assay relative to control; assay type: functional
Procedure, shortened: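 Late-growth-phase promastigotes (passage 7) washed in PBS, seeded at 2×10^6/well and loaded with 1 μM SYTOX Green for 15 min at 24 °C. Compound added; fluorescence (ex 485/em 520 nm) read every 20 min over 60 min. 0.1% Triton X-100 defined maximal permeabilization. Background, DMSO, untreated and cell-free controls included. Triplicates.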

[9] = tested on: Peritoneal macrophage; assay: Antiinflammatory activity in BALB/c mouse peritoneal macrophages infected with Leishmania infantum MHOM/BR/1972/LD amastigote form assessed as decrease in MCP-1 release at 30 uM after 48 hrs by flow cytometric analysis; assay type: functional; procedure, shortened: as §1
[10] = tested on: Peritoneal macrophage; assay: Antiinflammatory activity in BALB/c mouse peritoneal macrophages assessed as decrease in INF-gamma release at 30 uM after 48 hrs by flow cytometric analysis; assay type: functional; procedure, shortened: as §1
[11] = tested on: Peritoneal macrophage; assay: Antiinflammatory activity in BALB/c mouse peritoneal macrophages infected with Leishmania infantum MHOM/BR/1972/LD amastigote form assessed as decrease in INF-gamma release at 30 uM after 48 hrs by flow cytometric analysis; assay type: functional; procedure, shortened: as §1
[12] = tested on: Peritoneal macrophage; assay: Antiinflammatory activity in BALB/c mouse peritoneal macrophages infected with Leishmania infantum MHOM/BR/1972/LD amastigote form cocultivated with splenocytes assessed as decrease in MCP-1 release at 30 uM after 48 hrs by flow cytometric analysis; assay type: functional; procedure, shortened: as §1
[13] = tested on: Peritoneal macrophage; assay: Antiinflammatory activity in BALB/c mouse peritoneal macrophages infected with Leishmania infantum MHOM/BR/1972/LD amastigote form cocultivated with splenocytes assessed as decrease in INF-gamma release at 30 uM after 48 hrs by flow cytometric analysis; assay type: functional; procedure, shortened: as §1
[14] = tested on: Splenocyte; assay: Antiinflammatory activity in splenocytes (unknown origin) assessed as decrease in MCP1 release at 30 uM after 48 hrs by flow cytometric analysis; assay type: functional, cell-based
[15] = tested on: Leishmania infantum; assay: Induction of mitochondrial membrane potential loss in Leishmania infantum MHOM/BR/1972/LD promastigote form at 57 uM incubated for 60 mins by rhodamine-123 dye based fluorimetric assay; assay type: functional
Procedure, shortened: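 Promastigotes (2×10^6/mL) in HBSS-glucose exposed to compound for 60 min at 25 °C. Rhodamine-123 (0.3 μg/mL) then added, cells washed and resuspended in HBSS-Glc, and fluorescence read at ex 485/em 520 nm. Sodium azide 10 mM as positive control; background, DMSO and untreated controls included. Triplicates.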

[16] = tested on: Leishmania infantum; assay: Induction of ROS generation in Leishmania infantum MHOM/BR/1972/LD promastigote form at 57 uM incubated for […] by H2DCF-DA probe based fluorimetric assay relative to sodium azide; assay type: functional
Procedure, shortened: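 Promastigotes (2 × 10^6/well) washed in HBSS and exposed to compound for 60 min, then loaded with 5 μM H2DCFDA for 15 min. Fluorescence read at ex 485/em 520 nm. Sodium azide (10 mM) served as positive control. Controls were compound background fluorescence, DMSO, untreated promastigotes and cell-free medium. Run in triplicate.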

[17] = tested on: Peritoneal macrophage; assay: Antiinflammatory activity in BALB/c mouse peritoneal macrophages co-cultivated with splenocytes assessed as decrease in INF-gamma release at 30 uM after 48 hrs by flow cytometric analysis; assay type: functional; procedure, shortened: as §1
[18] = tested on: Peritoneal macrophage; assay: Antiinflammatory activity in BALB/c mouse peritoneal macrophages co-cultivated with splenocytes assessed as decrease in MCP-1 release at 30 uM after 48 hrs by flow cytometric analysis; assay type: functional; procedure, shortened: as §1

Question: Which Activity [1] does the source give for `C[C@@H]1C[C@@H]2CC[C@@H]3C[C@H](CCCCOCc4ccccc4)NC(=[NH+]1)N32.F[B-](F)(F)F` here?
Answer: Active

Question: What about the IC50 [2] of the same compound?
Answer: 41 µM

Question: What about the IC50 [3] of the same compound?
Answer: 57 µM

Question: And the IC50 [4]?
Answer: 5 µM

Question: What about the CC50 at 48 h [5] of the same compound?
Answer: 138 µM

Question: And the “Ratio CC50/IC50” value [6]?
Answer: 25

Question: What about the “Ratio CC50/IC50” value [7] of the same compound?
Answer: 3

Question: What about the Activity [8] of the same compound?
Answer: 25%

Question: And the Activity [9]?
Answer: Active

Question: And the Activity [10]?
Answer: Active

Question: What about the Activity [11] of the same compound?
Answer: Active

Question: What about the Activity [12] of the same compound?
Answer: Active

Question: And the Activity [13]?
Answer: Active

Question: What about the Activity [14] of the same compound?
Answer: Active

Question: What about the Activity [15] of the same compound?
Answer: 70%

Question: What about the “fold change (FC)” value [16] of the same compound?
Answer: 3

Question: What about the Activity [17] of the same compound?
Answer: Active

Question: And the Activity [18]?
Answer: Active
